Experimental data: PMC3359464 (Medicinal Chemistry Research, 2011)
Residues, ends and D or L forms follow the SMILES beside them.

Experiments:
DPP IV = experiment: Degradation rates of EMs by purified DPP IV with and without inhibitors; type: biochemical
How it was run: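 Commercial purified DPP IV at 0.002 mg protein/ml incubated with endomorphin and test compound (1 mM solutions in 50 mM Tris–HCl, pH 7.4) at 37°C for 0, 7.5, 15, 22.5 and 30 min. Stopped on ice with 1 M HCl, centrifuged, RP-HPLC on C18 (0.1% TFA/acetonitrile gradient). k from linear regression of ln(A/A0) versus time; % inhibition from k with and without inhibitor. Three experiments in duplicate; mean ± SEM.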

APM [1] = target: T1, APM (Sus scrofa, UniProt P15145, species not given); experiment: Degradation rates of EMs by purified APM with and without inhibitors; type: biochemical; settings: purified APM (commercially available enzyme), pH 7.4
T1 sequence (P15145 2-963): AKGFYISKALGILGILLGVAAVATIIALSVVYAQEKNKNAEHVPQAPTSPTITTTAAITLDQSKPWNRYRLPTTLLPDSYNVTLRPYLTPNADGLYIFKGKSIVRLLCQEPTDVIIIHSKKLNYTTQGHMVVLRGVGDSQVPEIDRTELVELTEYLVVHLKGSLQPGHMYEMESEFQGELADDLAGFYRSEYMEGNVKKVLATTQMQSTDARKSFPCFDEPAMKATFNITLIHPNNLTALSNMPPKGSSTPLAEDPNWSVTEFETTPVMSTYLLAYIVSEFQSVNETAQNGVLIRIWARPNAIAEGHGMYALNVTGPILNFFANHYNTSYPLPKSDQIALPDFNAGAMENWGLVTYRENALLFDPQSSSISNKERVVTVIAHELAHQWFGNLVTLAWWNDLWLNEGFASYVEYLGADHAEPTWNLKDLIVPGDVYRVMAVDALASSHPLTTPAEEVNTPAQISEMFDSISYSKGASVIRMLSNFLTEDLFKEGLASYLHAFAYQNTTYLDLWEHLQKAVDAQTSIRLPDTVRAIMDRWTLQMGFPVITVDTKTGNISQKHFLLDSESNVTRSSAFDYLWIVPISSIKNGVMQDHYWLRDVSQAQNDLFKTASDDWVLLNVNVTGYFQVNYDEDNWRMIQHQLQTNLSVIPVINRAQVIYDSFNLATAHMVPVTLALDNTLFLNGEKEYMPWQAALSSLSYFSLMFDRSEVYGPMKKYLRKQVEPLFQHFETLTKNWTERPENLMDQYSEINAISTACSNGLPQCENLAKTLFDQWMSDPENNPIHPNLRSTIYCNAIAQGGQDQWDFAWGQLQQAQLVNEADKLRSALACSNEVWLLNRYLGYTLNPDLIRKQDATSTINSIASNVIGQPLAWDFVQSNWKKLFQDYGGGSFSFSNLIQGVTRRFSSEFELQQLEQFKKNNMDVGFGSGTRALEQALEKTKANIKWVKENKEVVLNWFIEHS

APM [2] = target: T2, APM (Sus scrofa, UniProt P15145); experiment: as above; type: biochemical
T2 sequence (P15145 2-963): T1 sequence (P15145 2-963)

[3] = Blood-brain barrier crossing; type: in vivo; settings: preliminary results
[4] = test system: rat spinal cord homogenate; settings: ref Sugimoto-Watanabe et al., [1999]; cited from earlier work
[5] = substrate EM-1, 37°C, 0-30 min, Tris-HCl pH 7.4
[6] = substrate EM-2, 37°C, 0-30 min, Tris-HCl pH 7.4

NC(=O)[C@H](Cc1ccccc1)NC(=O)[C@H](Cc1c[nH]c2ccccc12)NC(=O)[C@@H]1CCCN1C(=O)[C@@H](N)Cc1ccc(O)cc1 [EM-1, Tyr-Pro-Trp-Phe-NH2]
half-life (DPP IV; purified DPP IV (commercially available enzyme), pH 7.4): 16.7 ± 0.52 min
Resistance to DPP IV relative to EM-2 (DPP IV; without inhibitor): about 1.5 times
100 × k, degradation rate of EM-1 by DPP IV alone (DPP IV; without inhibitor, 37°C): 4.12 ± 0.2 min⁻¹
half-life (APM [1]): 19.7 ± 0.5 min
100 × k, degradation rate of EM-1 by APM alone (APM [2]; without inhibitor, 37°C): 3.51 ± 0.09 min⁻¹

Ile-Pro-Ile [Diprotin A]
100 × k, degradation rate of EM-1 by DPP IV in the presence of inhibitor (DPP IV; [5]): 0.13 ± 0.01 min⁻¹
100 × k, degradation rate of EM-2 by DPP IV in the presence of inhibitor (DPP IV; [6]): 0.18 ± 0.01 min⁻¹

C[C@H](NC(=O)[C@@H]1CCCN1C(=O)[C@@H](N)Cc1ccc(O)cc1)C(N)=O [EMDB-2, Tyr-Pro-Ala-NH2] (H-Tyr-Pro-Ala-NH2; N-terminus assumed)
Crossing of the blood-brain barrier [3]: do not cross the blood–brain barrier

CCCCC[C@H](CC(=O)NO)C(=O)N[C@H](C(=O)N1CCC[C@H]1CO)C(C)C [Actinonin, actinonin]
Effect on EM-1 degradation in rat spinal cord homogenate [4]: significantly blocked EM-1 degradation
100 × k, degradation rate of EM-1 by APM in the presence of inhibitor (APM [2]; [5]): 1.88 ± 0.09 min⁻¹
100 × k, degradation rate of EM-2 by APM in the presence of inhibitor (APM [2]; [6]): 1.50 ± 0.05 min⁻¹
